Experimental data: publication PMC6022754 (Bioorganic & medicinal chemistry letters, 2017)

How the values were obtained:
[1] = BJ cell cytotoxicity counter screen; type: cell-based; details: human, BJ cells (normal human foreskin fibroblast cell line)
[2] = system: HT29 colorectal carcinoma cell line; experiment: quantitative high-throughput screening, HT29 cell growth inhibition; type: cell-based; details: HT29 cells, vs SSA (1)
[3] = system: PC3 prostate cancer cell line; experiment: quantitative high-throughput screening, PC3 cell growth inhibition; type: cell-based; details: PC3 cells, vs SSA (1)
[4] = system: MDA-MB-231 breast cancer cell line; experiment: quantitative high-throughput screening, MDA-MB-231 cell growth inhibition; type: cell-based; details: MDA-MB-231 cells, vs SSA (1)
[5] = computed physicochemical properties; details: LipE = pCC50 (HT29) – logD (at pH 7.4)
Method in brief: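 Lipophilic efficiency: CC50 taken from whole-cell HT29 growth-inhibition screening, not an enzymatic target-based assay. The value is converted to pCC50, and logD at pH 7.4 is subtracted from it.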

[6] = system: human colon tumor xenograft; details: human colon tumor xenograft model; cited from earlier work

| SMILES | EC50 [1] [µM] | further results |
| --- | --- | --- |
| CCN(CC)CCCNC(=O)CC1=C(C)/C(=C/c2ccc(SC)cc2)c2ccc(F)cc21 [Compound 4] | > 7.57 | – |
| CSc1ccc(/C=C2/C(C)=C(CC(=O)N3CCN(c4ccncc4)CC3)c3cc(F)ccc32)cc1 [Compound 46] | > 7.57 | – |
| CC1=C(CC(=O)N(C)CCN(C)C)c2cc(F)ccc2/C1=C\c1nc2ccccc2s1 [Compound 35] | > 7.57 | – |
| CSc1ccc(/C=C2/C(C)=C(CC(=O)N3CCN(CCN(C)C)CC3)c3cc(F)ccc32)cc1 [Compound 45] | > 7.57 | – |
| CSc1ccc(/C=C2/C(C)=C(CC(=O)NCCCN(C)C)c3cc(F)ccc32)cc1 [Compound 2] | – | reduction of activity compared to lead compound 1, HT29 [2]: 4 fold; reduction of activity compared to lead compound 1, PC3 [3]: 2 fold; reduction of activity compared to lead compound 1, MDA-MB-231 [4]: 2 fold |
| CC1=C(CC(=O)NCCN2CCCC2)c2cc(F)ccc2/C1=C\c1nc2ccccc2s1 [Compound 61] | > 7.57 | LipE [5]: > 3 |
| COc1cc(/C=C2/C(C)=C(CC(=O)N(C)CCN(C)C(=O)[C@@H](N)C(C)C)c3cc(F)ccc32)cc(OC)c1OC [Compound 89] | > 7.57 | – |
| COc1cc(/C=C2/C(C)=C(CC(=O)N3CCN(c4ccncc4)CC3)c3cc(F)ccc32)cc(OC)c1OC [Compound 59] | > 7.57 | – |
| CSc1ccc(/C=C2/C(C)=C(CC(=O)N(C)CCN(C)C)c3cc(F)ccc32)cc1 [Compound 5] | > 7.57 | – |
| CC1=C(CC(=O)N2CCN(c3ccncc3)CC2)c2cc(F)ccc2/C1=C\c1nc2ccccc2s1 [Compound 63] | > 7.57 | – |
| CC1=C(CC(=O)NCCCN(C)C)c2cc(F)ccc2/C1=C\c1nc2ccccc2s1 [Compound 33] | > 7.57 | – |
| CC1=C(CC(=O)N2CCN(CCCN(C)C)CC2)c2cc(F)ccc2/C1=C\c1nc2ccccc2s1 [Compound 62] | > 7.57 | LipE [5]: > 3 |
| CSc1ccc(/C=C2/C(C)=C(CC(=O)NCCN(C)C)c3cc(F)ccc32)cc1 [Compound 1, sulindac sulfide amide] | – | LipE [5]: 1.78; in vivo antitumor activity [6]: comparable to sulindac |
| CSc1ccc(/C=C2/C(C)=C(CC(=O)N3CCCN(C)CC3)c3cc(F)ccc32)cc1 [Compound 50] | > 7.57 | – |
| CSc1ccc(/C=C2/C(C)=C(CC(=O)N3CCN(CCCN(C)C)CC3)c3cc(F)ccc32)cc1 [Compound 44] | > 7.57 | – |
| CSc1ccc(/C=C2/C(C)=C(CC(=O)NCCC3CCCN3C)c3cc(F)ccc32)cc1 (centres unmarked) [Compound 41] | – | LipE [5]: > 3 |
| CSc1ccc(/C=C2/C(C)=C(CC(=O)NCc3ccccc3)c3cc(F)ccc32)cc1 [Compound 72] | – | reduction of activity compared to lead compound 1, HT29 [2]: 4 fold; reduction of activity compared to lead compound 1, PC3 [3]: 4 fold; reduction of activity compared to lead compound 1, MDA-MB-231 [4]: 1.5 fold |
| CC1=C(CC(=O)NCc2ccccc2)c2cc(F)ccc2/C1=C\c1ccc([S+](C)[O-])cc1 (centres unmarked) [Compound 79] | > 7.57 | – |
| CSc1ccc(/C=C2/C(C)=C(CC(=O)N3CCC[C@H]3CN3CCCC3)c3cc(F)ccc32)cc1 [Compound 43] | > 7.57 | – |
